# The list is not random: actives were taken first. Their share in the collection is about 1.9%.
# IMP-1 inhibitor: inhibitors of Pseudomonas aeruginosa IMP-1 metallo-beta-lactamase. 290,000 tested, 0.45% active. purified IMP-1, nitrocefin hydrolysis, epi-absorbance fluorescence. inhibition, % at 5.6 µM;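 active means inhibition above the mean plus 3 SD of all compounds in the same screening run, cut at about 4.5% in these data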
#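 System: purified recombinant IMP-1 beta-lactamase. Medium: Zinc- and detergent-supplemented HEPES buffer, pH 7.1. Compound: one 5.6 µM dose […]. Schedule: 15 min preincubation plus 25 min reaction at 25 °C. Technique: Epi-absorbance fluorescence, 480 nm excitation, 530 nm emission.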
# HCV NS3 hel inh: HCV NS3 helicase inhibition. NS3 helicase DNA unwinding, Cy5 molecular beacon fluorescence. inhibition, % at 10.9 µM. 290,000 tested, 0.56% active. AID 1800;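 active means inhibition above the mean of all tested compounds plus 3 SD, set per campaign, cut at about 35% in these data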
#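 System: NS3 helicase fragment of HCV / Schedule: 1 h at 25 °C / Control set: DMSO alone as 0% and 110 µM thioflavine S as 100% / Reagent: Cy5/quencher beacon DNA duplex and ATP to start / Technique: Cy5 fluorescence / Replication: singlicate / Evaluation: % inhibition of end-to-start signal ratio versus controls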
# FID counter: counter-screen for HCV NS3 helicase inhibitors: DNA intercalator displacement; 290,000 tested, 0.17% active; inhibition, % at 7.9 µM; DNA fluorescent intercalator displacement, fluorescence; AID 1845; in the data active means inhibition above about 37%;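 further: higher means more ethidium bromide displaced from hairpin DNA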
# VIM-2 inh: blocks Pseudomonas aeruginosa VIM-2 metallo-beta-lactamase. purified VIM-2, nitrocefin hydrolysis, epi-absorbance fluorescence. inhibition, % at 5.6 µM. 290,000 tested, 0.89% active. AID 1527;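 active means inhibition above the mean of all tested compounds plus 3 SD, cutoff set per screening run, cut at about 7.5% in these data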;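 further: red hydrolysis product quenches plate fluorescence so inhibitors raise well fluorescence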
# Numbers stand for hits; – = inactive.
SMILES,IMP-1 inhibitor,HCV NS3 hel inh,FID counter,VIM-2 inh
O=C1/C(=C\c2ccc(O)cc2)SC(=S)N1Cc1ccccc1,–,–,–,–
S=c1nc(C2CC2)[nH]c2ccccc12,–,–,–,10.7
Cc1ncc(CO)c2c1Oc1nc(-c3ccccc3F)nc(SCC(=O)N(C)c3ccccc3)c1C2,–,–,–,–
CCc1n[nH]c(=S)n1/N=C/c1cc(OC)cc([N+](=O)[O-])c1O,4.6,–,–,–
NC(=O)c1ccccc1N/C=C1\CCCCC1=O,–,–,–,–
COc1ccc(/C=N/NC2=NS(=O)(=O)c3ccccc32)cc1,–,–,–,–
CCOc1ccc(-c2n[nH]c(=S)n2Cc2ccccc2)cc1,–,–,–,–
NC(=O)C1CCN(C(=O)Cc2ccc(-c3ccccc3)cc2)CC1,9.7,–,–,–
O=C1NCC(O)=C1C=Nc1ccccc1O,–,–,–,–
C=CCn1c2ccccc2c2nnc(SCC(N)=O)nc21,–,–,–,8.9
CCn1c(N2CCN(Cc3ccc([N+](=O)[O-])cc3)CC2)nc2ccccc21,23.4,–,–,–
C#CCOCCOCCOCCNc1nc(N2CCN(C(=O)[C@H](CCCCN)n3cc([C@@H](N)CC(C)C)nn3)CC2)nc(N2CCN(C(=O)[C@H](Cc3ccc(O)cc3)n3cc([C@@H](N)CC(C)C)nn3)CC2)n1,–,–,44.2,–
Cc1cc(Cl)ccc1NC(=S)NCc1ccc(F)cc1,–,–,–,–
Cc1nc(Sc2ccccc2)c(C#N)c(C)c1[N+](=O)[O-],–,–,–,8.6
O=C(CSc1nnc(NC(=O)c2ccccc2)s1)NC1CCCC1,–,–,–,–
O=C(N=Nc1c(O)n(Cc2ccccc2)c2ccccc12)c1ccncc1,–,–,–,11.0
CCn1c(SCC(=O)N2CCc3ccccc3C2)nc2sc(C)c(C)c2c1=O,–,–,–,–
O=C(Cc1cccc2ccccc12)Nc1ccccc1Br,–,–,–,–
Cc1ccc(N(CC(=O)NCc2ccccc2Cl)S(=O)(=O)c2c(C)noc2C)cc1,–,–,–,–
O=C(O)CCN1C(=O)/C(=C2\C(=O)N(Cc3ccc(F)cc3)c3ccccc32)SC1=S,51,–,–,–
CC1=NN(c2ccccc2)C(=O)/C1=C/c1c(O)n(-c2ccc(F)c(Cl)c2)[nH]c1=O,–,–,40.6,–
CCCCC(=O)N/N=C/c1ccc(N2CCOCC2)c([N+](=O)[O-])c1,–,–,–,–
Cc1cc(C)n2nc(CCCO)nc2n1,–,–,–,–
Cc1ccc(Cl)c2c(N=Nc3ccccc3)c(O)[nH]c12,4.6,–,–,–
Clc1cccc(-c2nc(NCCCN3CCOCC3)c3ccccc3n2)c1,–,–,37,–
SMILES,IMP-1 inhibitor,HCV NS3 hel inh,FID counter,VIM-2 inh
CCc1ccccc1NC(=O)CCS(=O)(=O)c1ccc(C)cc1,–,–,–,–
CN1CCN(Cc2oc(CO)cc(=O)c2O)CC1,–,–,–,–
COc1ccccc1C(=O)N(CCC1CCCN1C)c1nc2ccccc2s1 (configuration not stated),–,–,42.0,–
CCOc1ccc(Nc2nc(N3CCOCC3)nc(N3CCOCC3)n2)cc1,–,–,–,–
Cc1ccc(-c2c(C(=O)Nc3ccccc3C)c(C)[nH]c(=S)c2C#N)o1,5.7,39.0,–,–
C[C@@H](C(=O)Nc1nc(-c2ccccn2)cs1)N1C(=O)C2CCCCC2C1=O (some centres not stated),11,–,–,–
Cc1ccc(S(=O)(=O)/N=C2/NC(=O)/C(=C\c3cc(Br)cc(Br)c3O)S2)cc1,–,–,44,–
CCCC(=O)Nc1cc(OC)c(C(=O)OC)cc1Cl,–,–,–,–
CCc1ccc2nc(N(CCCN(C)C)C(=O)c3ccc(C(=O)c4ccccc4)cc3)sc2c1,–,–,37.7,–
O=C(NCC1COc2ccccc2O1)c1ccc(Br)s1 (configuration not stated),–,–,–,–
Cc1c(C(=O)C(=O)NCc2ccco2)c2ccccc2n1C,–,–,–,–
COC(=O)c1ccc2[nH]c([C@H](C)O)c([C@H](C)O)c2c1,4.7,–,–,–
O=S(=O)(c1ccc(-c2ccon2)s1)N1CCN(c2ccncc2)CC1,–,–,–,–
Cc1oc(-c2ccc(Cl)cc2)nc1CN1CCCC(C(=O)NCCCN2CCOCC2)C1 (configuration not stated),–,–,44.9,–
C#CCOCCOCCOCCNc1nc(N2CCN(C(=O)[C@H](Cc3ccc(O)cc3)n3cc([C@@H](N)CC(C)C)nn3)CC2)nc(N2CCN(C(=O)[C@H](Cc3ccc(O)cc3)n3cc([C@@H](N)CC(C)C)nn3)CC2)n1,12.9,–,56.8,–
COc1cc2c(cc1OC)-c1c(OC)c(OC)cc3ccnc(c13)C2=O,–,–,–,9.0
CN(NC1OC(=O)c2ccccc21)c1ccccc1[N+](=O)[O-] (configuration not stated),–,–,–,–
C=CCn1c(C(c2ccccc2)c2ccccc2)n[nH]c1=S,–,–,–,–
Cc1ccc(-c2nc(NCCN3CCOCC3)c3ccccc3n2)cc1,–,–,46,–
c1ccc(CNc2ncnc3ccccc23)cc1,–,–,–,–
c1ccc(-c2cc(NCCN3CCCCC3)c3ccccc3n2)cc1,–,–,74,–
CC(C)[C@@H](C(=O)N[C@@H](C(=O)O)c1ccccc1)N1C(=O)N2CCc3c([nH]c4ccccc34)[C@@]2(C)C1=O,–,–,–,–
Cc1cccc2cc(CN(Cc3ccccc3)C(=S)NCCCN(C)C)c(=O)[nH]c12,–,–,48,–
CCn1c(SCC(=O)O)nnc1-c1cc2c(C)nn(-c3ccccc3)c2s1,–,–,–,10
Cc1sc(-c2ccncc2)nc1OC(=O)c1ccc(Cl)cc1,–,–,–,–
SMILES,IMP-1 inhibitor,HCV NS3 hel inh,FID counter,VIM-2 inh
CC(O)c1nc2ccc(C(=O)O)cc2[nH]1 (configuration not stated),8.7,–,–,–
Cc1cc(C)c(S(=O)(=O)N2CCOC2CNC(=O)C(=O)NCCCn2ccnc2)c(C)c1 (configuration not stated),7.0,–,–,–
COc1ccc(-c2csc3nc(-c4cccnc4)nc(Cl)c23)cc1OC,–,–,–,11.6
CNC(=O)n1cc(C)c(-c2cccs2)n1,–,–,–,–
Fc1ccc(Nc2ccnc(Nc3ccc(F)cc3)n2)cc1,–,–,39,–
Cc1cccc(N2C(=O)c3cccc4c(N(C)CCO)ccc(c34)C2=O)c1,5.1,–,–,–
CC(C)(C)OC(=O)N[C@@H](CC(=O)OCc1ccccc1)C(=O)O,–,–,–,–
CCCn1c(CN2CCN(C(C)=O)CC2)nc2cc(S(=O)(=O)N(C)C)ccc21,–,–,–,–
CCOC(=O)c1cnc(-n2cc(C)cn2)nc1NCc1ccc2c(c1)OCO2,–,–,–,8.1
O=C(Nc1ccc2nc(-c3ccco3)c(-c3ccco3)nc2c1)NC1CC1,–,47.4,–,–
O=C(O)CCN1C(=O)/C(=C\c2ccc(OCc3ccccc3)c(OCc3ccccc3)c2)SC1=S,–,–,–,–
O=C(O)CN1C(=O)/C(=C\c2cc(Br)ccc2OCc2ccccc2F)SC1=S,–,–,–,–
Cc1cccc(C2c3[nH]c4ccccc4c3CCN2C(=O)c2cc(CC(C)C)nc(C)n2)n1 (configuration not stated),–,–,–,–
Cn1c2ccc(Br)cc2c2nnc(SCC(=O)O)nc21,–,–,–,9.8
CN(C)c1ccc(/C=N/Nc2ccc(-n3ccnc3)nn2)cc1,–,–,–,8.2

# Screening data as filed in PubChem.
